# Assay outcomes as filed in PubChem.
# STAT1 blocker = STAT1 signaling inhibition. AID 920. 0.35% of 200,000 active. inhibition, % at 5.5 µM. NIH 3T3 STAT1-luciferase reporter, IFN-gamma, luminescence;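 active means inhibition above a set limit, the mean inhibition across all tested compounds plus 3 SD, cut at about 34% in these data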
# MT stabilizer = stabilizes microtubules in HeLa cells; % tubulin-high responders, % at 10 µM; HeLa tubulin immunostaining HCS, 24 h; share of cells brighter than vehicle mean+2SD; 0.83% of 200,000 active; AID 2205;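 active means plate Z-score above 3 for both tubulin-high and condensed-nucleus cell shares, with cell loss under 80%, at 10 µM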;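 further: anti alpha tubulin signal scored within the nucleus-defined area of each cell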
# b-catenin transl = alters nuclear translocation of beta-catenin in HeLa cells; immunofluorescence imaging; nuclear translocation activity, % at 5 µM; 0.3% of 190,000 active;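 active means nuclear translocation activity above 50% at 5 µM, with a well cell count of 50 or more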;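 further: per-cell ratio of nuclear to cytoplasmic median beta-catenin stain intensity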
#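 test system = HeLa cells, endogenous beta-catenin | dosing = single 5 µM dose plus 0.02–20 µM confirmation series | times = compound treatment 24 h, 37°C, 5% CO2 | technique = beta-catenin immunofluorescence imaging with DAPI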
# STAT3 activator = STAT3 signaling activation | activation (% of control), % at 5.6 µM | AID 871 | 0.91% of 190,000 active | U3A cells, IL-6 STAT3-luciferase reporter, luminescence; 100% = signal with IL-6 EC80 alone;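 active means activation above the screen-wide mean of compound activation plus 3 SD, cut at about 130% in these data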
#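 Test system: Human STAT1-deficient U3A cells with stable STAT3-luciferase reporter | Also added: Interleukin-6, 33 ng/mL | Timing: Compound pre-incubation 1 h before IL-6, then 6 h stimulation at 37 °C | Technique: Luciferase reporter luminescence | Read-out: Percent of IL-6-only median luminescence | Benchmarks: IL-6-only wells as 100% reference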
# STAT3 inh-1 = STAT3 signaling inhibition; U3A cells, IL-6 STAT3-luciferase reporter, luminescence; host cell line lacks STAT1; inhibition, % at 5.5 µM; 0.89% of 190,000 active; AID 862;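 active means inhibition above the mean inhibition across all screened compounds plus 3 SD, cut at about 44% in these data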
# STAT3 inh-2 = confirmation of STAT3 signaling inhibitors | shares compounds with STAT3 inh-1 | U3A cells, IL-6 STAT3 luciferase reporter, luminescence; cell line lacks STAT1 | inhibition, % at 5.7 µM | 45% of 1,200 active | AID 1265;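 active means inhibition above the hit cutoff computed for the primary STAT3 screen, cut at about 44% in these data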
# NFkB inh 2 = counter-screen for STAT3 inhibitors: NF-kappaB inhibition; shares compounds with STAT3 inh-1; HEK293T NF-kB luciferase reporter, TNF-alpha induced; inhibition, % at 5.7 µM; 36% of 1,200 active; AID 1308;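 active means inhibition above the mean of solvent-only control wells plus 3 SD, cutoff set per campaign, cut at about 13% in these data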
# STAT1 inh STAT3c = counter-screen for STAT3 inhibitors: STAT1 inhibition | shares compounds with STAT3 inh-1 | NIH 3T3 STAT1-luciferase reporter, IFN-gamma induced, luminescence | inhibition, % at 5.7 µM | 27% of 1,200 active | AID 1317;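 active means inhibition above the mean plus 3 SD of solvent-only control wells, limit set per screening run, cut at about 16% in these data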
# Hits are given with their value; – = inactive; · = not tested or not shown. Sampled rows, rich in hits. Any-hit rate of the full collection: about 2.4%.
SMILES,STAT1 blocker,MT stabilizer,b-catenin transl,STAT3 activator,STAT3 inh-1,STAT3 inh-2,NFkB inh 2,STAT1 inh STAT3c
CC(C)c1ccc(/C=C/C(=O)NC2=NCCS2)cc1,–,–,–,–,68.1,–,–,–
c1ccc(CCNc2nc(-c3ccncc3)nc3ccccc23)cc1,·,·,–,·,·,·,·,·
COc1ccc(-c2[nH]ncc2-c2ccc3c(c2)OCCO3)c(O)c1,–,–,–,–,–,·,·,·
O=C(/C=C/c1ccc(Cl)cc1)Nc1ccc(CN2CCOCC2)cc1,–,–,–,–,44.7,62.2,14.2,–
O=C(Nc1ccc2c(c1)OCCO2)c1cccnc1,–,–,–,–,–,·,·,·
CCOC(=O)CSc1nc(C)c(C(C)=O)cc1C(N)=O,–,–,–,–,–,·,·,·
COc1ccc(-c2csc(N3C(=N)SCC3=O)n2)cc1,–,–,·,–,50,–,–,–
COCCNC(=O)C1CCN(S(=O)(=O)c2c(C)noc2/C=C/c2cccs2)CC1,·,·,–,·,·,·,·,·
COc1cccc(OCC(=O)O)c1,–,–,–,–,–,·,·,·
CN(C)CC(O)CN(c1ccccc1)c1ccccc1 (stereo unspecified),·,·,–,·,·,·,·,·
COc1ccc(C(=O)Nc2cccc(C)c2)cc1,–,–,–,–,44.0,–,–,–
CCCCOc1ncnc2c1[nH]c1ccc(F)cc12,–,–,–,–,82.6,74.2,18.6,31.8
Cc1nc2nc(-c3ccc(Cl)cc3)cn2nc1C,–,–,–,–,66,–,–,–
CC(C)(C)c1ccc(-c2noc(CCC(=O)N3CCOCC3)n2)cc1,–,–,–,–,51.1,–,–,–
Fc1ccc(C2C3=C(Nc4ncnn42)c2ccccc2OC3c2ccncc2)cc1 (stereo unspecified),–,–,·,–,–,·,·,·
COc1ccc(CC(=O)Nc2cccc(C(=O)Nc3cccc(C)c3)c2)cc1,–,–,–,–,–,·,·,·
Cc1nc(-c2ccc(C(=O)Nc3cccc(Br)c3)cc2)cs1,–,–,–,–,88.3,80.6,–,–
Cc1cccc(C)c1Nc1nnc(SCc2nc3ccccc3s2)s1,–,–,–,–,–,·,·,·
Cc1cccc(NC(=O)c2ccc(CN3CCN(Cc4ccccc4)CC3)cc2)c1,–,–,–,–,62.6,62.2,13.9,–
COC(=O)c1ccc(COC(=O)c2[nH]c(C)c(C(C)=O)c2C)o1,–,–,–,–,46.8,51.9,–,–
C/C=C/C(=O)OCC(=O)Nc1ccc(SC(F)F)cc1,–,–,–,–,–,·,·,·
COC(=O)/C=C/c1oc2ccccc2c1C,–,–,–,–,–,·,·,·
COc1cccc(-n2c(C)nc3c(cnn3-c3ccc(Cl)cc3)c2=O)c1,–,–,·,–,55,–,–,16
O=C(Nc1ccc(CN2CCOCC2)cc1)c1cc2ccccn2n1,–,–,–,–,75.8,–,–,–
CCOc1ccccc1N=CC1=C(O)CC(c2ccccc2)CC1=O (stereo unspecified),–,–,–,–,–,·,·,·
SMILES,STAT1 blocker,MT stabilizer,b-catenin transl,STAT3 activator,STAT3 inh-1,STAT3 inh-2,NFkB inh 2,STAT1 inh STAT3c
Cc1ccc2nc(NC(=O)CSCC(=O)OCC(=O)c3ccc(Br)cc3)sc2c1,36.5,–,·,–,87.1,66.7,23.1,32.9
Cc1cccc(-n2ncc3c(N4CCCC4)ncnc32)c1,–,–,–,–,66.7,–,–,–
CCCN1Cc2cccc(C(=O)Nc3ccc(-c4nc5ccccc5[nH]4)cc3)c2C1=O,–,–,–,–,–,·,·,·
COc1cccc(CNC(=O)c2cc3c(C)nc4ccccc4c3o2)c1,–,–,–,–,46,–,–,–
COC(=O)C1=NN(c2cccc(C)c2)C2C(=O)N(c3ccccc3OC)C(=O)C12 (stereo unspecified),–,–,–,–,–,·,·,·
Nc1nc(Br)c2c(F)cccc2c1-c1ccccc1,–,–,·,–,46.4,–,–,–
O=C(Nc1ccc(N2CCCCC2)cc1)c1ccccc1,–,–,–,–,66.5,–,–,–
O=C(c1ccccc1)N1CCC(c2nc(-c3ccc(S(=O)(=O)NCC4CCCO4)cc3)no2)CC1 (stereo unspecified),–,–,–,–,69,–,22,27
